Data published in the EternaBench riboswitch data.

Tested on: MS2 coat protein
Assay: apparent Kd, MS2 coat protein; higher = weaker binding; RNA-MaP array; FMN 200 µM where present
In short: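 Two titrations, one without ligand and one with constant ligand, were run with SNAP-549-labelled MS2 coat protein from 0.7 or 1.5 nM, doubling to 3 µM. The targets were designs transcribed by stalled E. coli RNA polymerase on Illumina sequencing-chip clusters, in 100 mM Tris-HCl pH 7.5, 80 mM KCl, 4 mM MgCl2, BSA, DTT, yeast tRNA and Tween-20. The apparent Kd is the median of filtered per-cluster binding-curve fits, with green signal normalised to red-channel RNA signal and control-cluster median Fmax.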

[1] = designed as: OFF switch for flavin mononucleotide, no ligand
[2] = ligand present: flavin mononucleotide, designed as: OFF switch for flavin mononucleotide
[3] = designed as: ON switch for flavin mononucleotide, no ligand
[4] = ligand present: flavin mononucleotide, designed as: ON switch for flavin mononucleotide

Row | Sequence | apparent Kd [1] | apparent Kd [2] | apparent Kd [3] | apparent Kd [4]
1 | UGUGUGUGGGCAGGAUAUGCGUGAAGAUGUAUGAUGUAGUGUGAUGUAACAUGAGGAUCACCCAUGUAGAAGGGCCGGUGUGUG | 124 nM | 129 nM |  | 
2 | UGAGAUCGGGCAGGAUAUCGACAUGAGGAUCACCCAUGUGGGUUAUACUUCCCGCAUGGCUGUGGCGAGAAGGGCCCGGACCAU | 395 nM | 83.1 nM |  | 
3 | AGUCGGAGCAGAGGAUAUACAUGAGGAUCACCCAUGUAAUUAAGUGAAGCCUGGAAACAGGCAAUGUAGAAGGCUGCUCCGACA | 9.44 nM | 51.7 nM |  | 
4 | CCUAUACAUGAGGAUCACCCAUGUCAGGAUAUAGAAAGCUACGGAAUAGGACGUAGCACUAGAAGGGACUGGCU | 29.2 nM | 43.4 nM |  | 
5 | AUCAGCUCGUCAGGAUAUACCUCACUGCGUCAGCAGUGUGGUAAGAUCACAUGAGGAUCACCCAUGUAGAAGGGACGAGCUGAU | 6.44 nM | 6.19 nM |  | 
6 | AAAAAACAUGAGGAUCACCCAUGUAAAAAAAUGGGAGGAUAUCUGAAUUAAUUAAAUUAAGGAGAAGGCCUAAAAA |  |  | 239 nM | 31.9 nM
7 | UCCUACAUCGGAGGAUAUCAUGUGUAAACAUGAGGAUCACCCAUGUCGUACGAUAGUACGGAGAUUGAGAAGGCCGAUGUAGGU |  |  | 93.9 nM | 17.3 nM
8 | CUCAUGUCAGGAUAUCAGUAGUAAAAAAAAAAAAUUACUACUGAGAAGGGACAUGAGGAUCACCCAUGUCACUU | 27.1 nM | 28.7 nM |  | 
9 | ACGCUUUGGGAGAAGGUACUUUAAAAUAUUUCCACAUGAGGAUCACCCAUGUAAGGAUAUCCCAUCGUUAAAUAUUAUACAGCA | 8.91 nM | 6.88 nM |  | 
10 | AGAGACCUCACAGGAUAUGCUGGACUUUGUCCAGCAGAAGGGUGAAAACAUGAGGAUCACCCAUGUAUGGUCUCCAAAUUUAAC |  |  | 187 nM | 12.7 nM
11 | UAAUAUCUGUAGGAUAUCGGUGGAGCACACGUAUGAGAAGGGCAGACAUGAGGAUCACCCAUGUAUAGGGUCCG | 26.8 nM | 41 nM |  | 
12 | UUGGACGUCGUAGGAUAUGUAGGAUAUUCCUACAUGAGGAUCACCCAUGUUGACAUGGAAGAAGGACAGAAGUACGAUGUCCAU |  |  |  | 5.6 nM
13 | AACAGCACAGGAUAUACAUGAGGAUCACCCAUGUGAGAAUUAAGUAGAUUGCCACAGAGUAGAAGGGUGCUGGA | 53.7 nM | 104 nM |  | 
14 | UUCUUGGCAGGAUAUGCUUUUUUAGACAUGAGGAUCACCCAUGUGAUUAUUUUUGGUUUUGCAGAAGGGCCUUAAU | 65.4 nM | 87.2 nM |  | 
15 | UUUAUUUAGGCAGGAUAUACAUGUAUAUAUAUUUUUUUAUAUAUUAUUACAUGAGGAUCACCCAUGUAGAAGGGCCUUAUUAUA | 75.6 nM | 89.1 nM |  | 
16 | UCCCUUAGUGUAAGGAUAUCGUUCCAUUGACGGAGCGAGAAGGUACAUGAGGAUCACCCAUGUGUCAAUGCCGG | 20 nM | 54.4 nM |  | 
17 | AAUUUAAUACAUGAGGAUCACCCAUGUAAUACUAGUAAGAUCUAGGAUAUCAGCUCGUUUAGAGCUGAGAAGGAGAUCACAUGU |  |  | 86.3 nM | 26 nM
18 | CAAUUUAUGUCAGGAUAUACAAUACAAUGAUUAGUAGAAGGGAUUAAUACAUGAGGAUCACCCAUGUCAUGUGUCAUAAUAACC | 26.1 nM | 20.1 nM |  | 
19 | UGGAGAAAUCAAGGAUAUGCUACCGUUUCGGUAGCAGAAGGUGAUCACAUGAGGAUCACCCAUGUAUGCAUGCGUGAGCGUGCU |  |  | 46.4 nM | 289 nM

Row | Sequence | apparent Kd [1] | apparent Kd [2] | apparent Kd [3] | apparent Kd [4]
20 | AAUAUUAAGUAGAAGGUAGAUAUUAUUUUAUUCAUGUUUACAUGAGGAUCACCCAUGUAUAAGUCUAAGGAUAUACAUCGAUAG | 14.9 nM | 9.93 nM |  | 
21 | GGUGCGUAUGUGAGGAUAUGCUGGUCCUUGGAUCAGCAGAAGGCACAUGAGGAUCACCCAUGUGGUGUCGUACC | 357 nM | 23.5 nM |  | 
22 | CCGUUACAUGAGGAUCACCCAUGUGAGGAUAUCGAUGUAACUAGCAGCGUGCGGGACUCGAGAAGGCACUUGGC | 104 nM | 75.2 nM |  | 
23 | UAGCUCGUGUGAGGAUAUGCCGCCGUUUCGGCUGCAGAAGGUGCUACGUUACAUGAGGAUCACCCAUGUCUCUGUUGUUUCGUC |  |  | 32.5 nM | 30.5 nM
24 | AUUAGUAAUAAGGAUAUCACUAGCUGCGGCUAGUGAGAAGGUAUUACAUGAGGAUCACCCAUGUGAUUAAUUAA | 76.4 nM | 418 nM |  | 
25 | GCAUCACAUGAGGAUCACCCAUGUCUUCGGAGCGGAGGAUAUGGUCACUGUAAACAGUGGCCAGAAGGCUGGAUGC |  |  |  | 25.5 nM
26 | UUUUUUAAGUAAGGAUAUCGGUCUUAGUUAGGUCGAGAAGGUACAUGAGGAUCACCCAUGUUGUUUUUUUUUUCUUUUUUUUUU | 9.51 nM | 14.1 nM |  | 
27 | GUGAGGUAAGGAUAUAGUAGUGAAGGUAAAAUAUGAGAAUGCUAGAAGGUACAUGAGGAUCACCCAUGUUAGGG | 211 nM | 203 nM |  | 
28 | GCGGGUAAAGCAGGAUAUCUAAUGUCACGGAAACAUGAGGAUCACCCAUGUAGAGAAGGGCUAAGUCAUACAAUUCGAAUUUGC | 9.04 nM | 8.24 nM |  | 
29 | CCAUAAAAGAUCCAAAAUUACAACAUGAGGAUCACCCAUGUGCAGGAUAUCGUGCCAGUGAAGUACGAGAAGGGCAGACACUGC | 450 nM | 487 nM |  | 
30 | UUCCUCUUUGUGAGGAUAUCGUCCGUUUUUUGUUACGAGAAGGCACAUGAGGAUCACCCAUGUUUUUUGUUUUU | 20.4 nM | 68.3 nM |  | 
31 | UAUAUAUAGUAAGGAUAUGUAAUUACUUUAUAAACAGAAGGUACUGACAUGAGGAUCACCCAUGUUUUAGUGUGGGCAUGUAGA | 87 nM | 113 nM |  | 
32 | CCUUUACAUGAGGAUCACCCAUGUCAGGAUAUCCUGUGGUGUUGUCUCGGGCGACACAUGAGCCAGGAGAAGGGACGAAGGGAA | 49 nM | 76.3 nM |  | 
33 | AUAUCUUUAUCAGGAUAUGGACAGGCCUGUCCGUAUUGAGACAGUAACAUGAGGAUCACCCAUGUCCAGAAGGGAUCGAUGUAU | 56.5 nM | 45.8 nM |  | 
34 | UUUCCGCGAGGAUAUGCGGGCUGUGCUUUUCAUUUCUUACAACAUGAGGAUCACCCAUGUAGAAGGUGCUUCUU | 213 nM | 189 nM |  | 
35 | UUAAAUCGAAACAUGAGGAUCACCCAUGUGUUGUAAUUAACAUAGGAUAUGUAAAUACUUUUUUAAUAGAAGGAUGAUAAUACU |  |  | 17 nM | 12.9 nM
36 | AGGAACAUGAGGAUCACCCAUGUUAGAGACCUCAUGCGAUGUAGAAGGAUAAUCCGAGAAGAGGUAUAGGAUAUACAUGAGAAA | 208 nM | 171 nM |  | 
37 | ACCUCGUACACAGGAUAUGAUUACUUGCAGCCUGCGUUGACAUGAGGAUCACCCAUGUGGACUGAUCAGAAGGGUGAACGGAAG |  |  |  | 112 nM
38 | CAGUACUGAGGAUAUACAUGAGGAUCACCCAUGUGUUCCAGCUAGGAAACUAGCAAGAGUAGAAGGCAGUACUG | 23.7 nM | 459 nM |  | 

Row | Sequence | apparent Kd [1] | apparent Kd [2] | apparent Kd [3] | apparent Kd [4]
39 | GUACUGACAGGAUAUACAUGAGGAUCACCCAUGUCCUUGUGCUGACAAAAGUCAGCACGUAGAAGGGUCUGUAC | 22.9 nM | 207 nM |  | 
40 | GUUAAGGUAGGAUAUACGAUAAUAUAGGGUAGAGAUAUAACACAUGAGGAUCACCCAUGUAGAAGGACCAAUUG | 25.3 nM | 75.2 nM |  | 
41 | GCUCGCGUCGGUUCGCUGGCCUGAGAGGAUAUCCACUGGCAUGUCGACAUGAGGAUCACCCAUGUGGAGAAGGCUCAGGAUAAA | 311 nM | 552 nM |  | 
42 | CUGGGCGGAGGAUAUGCGGGUUGGGCUUUUGUUCGGCUGGGACAUGAGGAUCACCCAUGUAGAAGGUUGUUCGG | 168 nM | 124 nM |  | 
43 | GAACUGAAGCAUAGCUUUAGUCGUACAUGAGGAUCACCCAUGUAGGAUAUGGUAGGCUUAGCUUACUAGAAGGAUAGAGUGAUC | 140 nM | 66.8 nM |  | 
44 | AGAUGACAUGUAGGAUAUCGAGGCCUGAGGCCUCGAGAAGGACAUGAGGAUCACCCAUGUUUGCCGAGCAUGGAAUCCCGCACU | 29.1 nM | 205 nM |  | 
45 | GCCAUCGCAUGAGGAUAUCGUCAGGUUUCCUGACGAGAAGGCAUGUCAUAAGACAUGAGGAUCACCCAUGUAGUUAAGAUGGCA |  |  | 658 nM | 57 nM
46 | ACAUUUAAUACAGGAUAUGUUGGUAUACAAUAGAUUGGUUAUAACACAUCAACAGAAGGGUAGAACAUGAGGAUCACCCAUGUA |  |  | 53.6 nM | 23.3 nM
47 | CUUGAAUAAGUGAGGAUAUACUGUUAGUAAUGAUUGUAGAAGGUACAUGAGGAUCACCCAUGUUUAUUCAUAAU | 18.2 nM | 18.3 nM |  | 
48 | GCUCGUCGUGGAAGAGCAAAAGGACAGGAUAUCGCUUAAACAUGAGGAUCACCCAUGUCCGUUAACGAGAAGGGUCGAAUAAAU |  |  | 138 nM | 24.3 nM
49 | GCAUAUCAGGGAGGAUAUGACAUGAGGAUCACCCAUGUAAUUAUGGCUCUGUCAGAAGGCCCAUCAUCACUAUAGUGACGAGAA | 479 nM | 63.2 nM |  | 
50 | UUAAAUCAUGUAGGAUAUGCAUGGCGAAGCUACGCAGAAGGACAUGAGGAUCACCCAUGUUCUGGCUACCGAGUACGGUGGCAA | 20.5 nM | 81.2 nM |  | 
51 | GCUGCGCGAGGAUAUGCGGUUUGUGCUUUGGCCCAUGGCGUACAUGAGGAUCACCCAUGUAGAAGGCGUGUGGG | 13.5 nM | 13.8 nM |  | 
52 | AAAUACGGUCAAGGAUAUGUAUAAAAGAUAAGAAAACAUGAGGAUCACCCAUGUAUAUGGUGGGAACAGAAGGUGAAUAAGUAA | 182 nM | 142 nM |  | 
53 | UUGUUACAUGAGGAUCACCCAUGUGAGGAUAUGGCCCGCCCGGCGUGAGCUGGUUUUGUCAGAAGGCGCGUGGG | 111 nM | 159 nM |  | 
54 | GCAGUAUCAGGAUAUACAUGAGGAUCACCCAUGUGACUCCAUAGGAAGCUAUGUGGAUGUAGAAGGGAUCACUG | 54.6 nM | 183 nM |  | 
55 | GUAGCAUUCUGAGGAUAUUCAUACCGGAAACGGACAUGAGGAUCACCCAUGUGGCGAAAGCCUUGGGAGAAGGCAGUAUGCUAC |  |  | 740 nM | 27.4 nM
56 | GCAGGAUAAGUGAGGAUAUACCUCUGGAUACAGAGGUAGAAGGCACAUGAGGAUCACCCAUGUCUAUAACCUGC | 15.5 nM | 22.4 nM |  | 
